Results reported in ChEMBL document CHEMBL1134284, “The biological effects of structural variation at the meta position of the aromatic rings and at the end of the alkenyl chain in the alkenyldiarylmethane series of non-nucleoside reverse transcriptase inhibitors” (J Med Chem, 2001).

Assays:
[1] = Antiviral activity against Ba-L monocyte tropic isolate strain in monocyte; type: functional; conditions: Homo sapiens
Summary of the method: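 Monocytes isolated from hepatitis- and HIV-seronegative donors by Ficoll-Hypaque gradient, cultured 6 days into macrophages, then infected with Ba-L. Medium RPMI 1640 with 10% FBS, 2 mM glutamine, penicillin/streptomycin. Replication read as p24 antigen by ELISA 6 days postinfection. […] Run in triplicate, with AZT as positive control.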

[2] = tested on: CCRF-CEM; assay: Antiviral activity against site directed 4X AZT resistant isolate HIV-1 L100I in CEM cells; type: functional, cell-based, Homo sapiens
Summary of the method: (§1)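 CEM-SS cells infected with low-cytopathicity site-directed RT-mutant NL4-3 clones (A98G, L74V, 4XAZT = D67N/K70R/T215Y/K219Q, 4XAZT/L100I). Replication was quantified by p24 ELISA rather than cytoprotection. […] Triplicate, variation of mean about 10%.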

[3] = tested on: CCRF-CEM; assay: Antiviral activity against site directed 4X AZT resistant isolate HIV-1 in CEM cells; type: functional, cell-based, Homo sapiens; conditions: Homo sapiens, CCRF-CEM
[4] = tested on: CCRF-CEM; assay: Antiviral activity against site directed resistant isolate HIV-1 K101E in CEM cells; type: functional, cell-based, Homo sapiens
[5] = tested on: CCRF-CEM; assay: Antiviral activity against site directed resistant isolate HIV-1 K103N in CEM cells; type: functional, cell-based, Homo sapiens
Summary of the method: (§2)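 CEM-SS cells in RPMI 1640 with 10% heat-inactivated FBS were infected with NL4-3 molecular clones carrying site-directed RT mutations. Cytoprotection from virus-induced syncytial killing was read by MTS/phenazine ethosulfate reduction (A490) 6 days after infection. […] Triplicate, variation of mean about 10%.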

[6] = tested on: CCRF-CEM; assay: Antiviral activity against site directed resistant isolate HIV-1 L100I in CEM cells; type: functional, cell-based, Homo sapiens; summary of the method: as §2
[7] = tested on: CCRF-CEM; assay: Antiviral activity against site directed resistant isolate HIV-1 L74V in CEM cells; type: functional, cell-based, Homo sapiens; summary of the method: as §1
[8] = tested on: CCRF-CEM; assay: Antiviral activity against site directed resistant isolate HIV-1 V106A in CEM cells; type: functional, cell-based, Homo sapiens; summary of the method: as §2
[9] = tested on: CCRF-CEM; assay: Antiviral activity against site directed resistant isolate HIV-1 Y181C in CEM cells; type: functional, cell-based, Homo sapiens; summary of the method: as §2
[10] = tested on: CCRF-CEM; assay: Antiviral activity against site directed resistant isolate HIV-1 Y188C in CEM cells; type: functional, cell-based, Homo sapiens; summary of the method: as §2
[11] = tested on: CCRF-CEM; assay: Antiviral activity against site directed resistant isolates in HIV-1 A98G CEM cells; type: functional, cell-based, Homo sapiens; summary of the method: as §1
[12] = tested on: CCRF-CEM; assay: Antiviral activity against site directed wild-type enzyme isolate HIV-1 NL4-3WT in CEM cells; type: functional, cell-based; conditions: Homo sapiens
Summary of the method: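 Wild-type NL4-3 in CEM-SS cells, measured both by MTS cytoprotection 6 days after infection and by p24 ELISA. The IC50 is the mean of the two methods' values.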

[13] = tested on: Human immunodeficiency virus type 1 (RF/HAT ISOLATE); assay: Inhibitory concentration for cytopathicity of HIV-1RF in CEM-SS cells; type: functional, organism-based; conditions: Human immunodeficiency virus 1, RF
Summary of the method: (§3)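 CEM-SS cells kept in RPMI 1640 with 10% heat-inactivated FBS, 2 mM glutamine, penicillin/streptomycin. Microtiter assay with cytopathic HIV-1 RF, or mock infection for toxicity. Viability read by MTS/phenazine ethosulfate reduction (absorbance 490 nm) 6 days after infection. […] Triplicate.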

[14] = Ratio of CC50/EC50 was determined; type: cell-based; conditions: human, CEM-SS cells; read-out: TI
Summary of the method: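 HIV-1 RF–infected CEM-SS cells (RPMI 1640, 10% heat-inactivated FBS, 2 mM glutamine, penicillin/streptomycin), plus mock-infected CEM-SS in parallel. Cell killing and viability were read by MTS/phenazine ethosulfate reduction at 490 nm 6 days after infection. […] Index = CC50 ÷ EC50. Triplicate tests.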

[15] = tested on: CEM-SS; assay: Concentration required for cytotoxicity against mock infected CEM-SS cells; type: functional; conditions: Homo sapiens; summary of the method: as §3
[16] = Antiviral activity against ROJO virus strain in PBLs (peripheral blood lymphocytes); type: functional, cell-based; conditions: Homo sapiens
Summary of the method: (§4)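 PBMCs isolated from hepatitis- and HIV-seronegative donors by Ficoll-Hypaque gradient and stimulated 3 days with phytohemagglutinin/IL-2. Infected with pediatric low-passage clinical isolates or NIAID subtype isolates, in RPMI 1640 with 10% FBS, 2 mM glutamine, penicillin/streptomycin. Replication read as supernatant reverse transcriptase activity. […] Run in triplicate, with AZT as positive control.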

[17] = Antiviral activity against SLKA virus strain in PBLs (peripheral blood lymphocytes); type: functional, cell-based; conditions: Homo sapiens; summary of the method: as §4
[18] = Antiviral activity against TEKI virus strain in PBLs (peripheral blood lymphocytes); type: functional, cell-based; conditions: Homo sapiens; summary of the method: as §4
[19] = Antiviral activity against WEJO virus strain in PBLs (peripheral blood lymphocytes); type: functional, cell-based; conditions: Homo sapiens; summary of the method: as §4
[20] = Antiviral activity against multi drug resistant MDR 769 strain in PBLs (peripheral blood lymphocytes); type: functional, cell-based; conditions: Homo sapiens
Summary of the method: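 PBMC from hepatitis- and HIV-seronegative donors isolated by Ficoll-Hypaque gradient and stimulated 3 days with phytohemagglutinin/IL-2 before infection. Medium RPMI 1640 with 10% FBS, 2 mM glutamine, penicillin/streptomycin. Replication read as supernatant reverse transcriptase activity. […] Run in triplicate, SD within triplicate under 10%; AZT positive control.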

[21] = Antiviral activity against subtype isolate A strain in PBLs (peripheral blood lymphocytes); type: functional, cell-based; conditions: Homo sapiens; summary of the method: as §4
[22] = Antiviral activity against subtype isolate B strain in PBLs (peripheral blood lymphocytes); type: functional, cell-based, Homo sapiens; conditions: Homo sapiens; summary of the method: as §4
[23] = Antiviral activity against subtype isolate C strain in PBLs (peripheral blood lymphocytes); type: functional, cell-based; conditions: Homo sapiens; summary of the method: as §4
[24] = Antiviral activity against subtype isolate D strain in PBLs (peripheral blood lymphocytes); type: functional, cell-based; conditions: Homo sapiens; summary of the method: as §4
[25] = Antiviral activity against subtype isolate E strain in PBLs (peripheral blood lymphocytes); type: functional, cell-based; conditions: Homo sapiens
[26] = Antiviral activity against subtype isolate F strain in PBLs (peripheral blood lymphocytes); type: functional, cell-based, Homo sapiens; summary of the method: as §4
[27] = Antiviral activity against subtype isolate G strain in PBLs (peripheral blood lymphocytes); type: functional, cell-based; conditions: Homo sapiens; summary of the method: as §4
[28] = Antiviral activity against subtype isolate O strain in PBLs (peripheral blood lymphocytes); type: functional, cell-based, Homo sapiens; conditions: Homo sapiens; summary of the method: as §4
[29] = tested on: CCRF-CEM; assay: Antiviral activity against site directed resistant isolate HIV-1 V179D in CEM cells; type: functional, cell-based, Homo sapiens; summary of the method: as §2

COC(=O)CCCC=C(c1cc(Br)c(OC)c(C(=O)OC)c1)c1cc(Br)c(OC)c(C(=O)OC)c1
IC50 [1]: 3.6 µM
IC50 [2]: 320 nM
IC50 [3]: 32 nM
IC50 [4]: 594 nM
IC50 [5]: 350 nM
IC50 [6]: 84 nM
IC50 [7]: 284 nM
IC50 [8]: 9.84 µM
IC50 [9]: 8.3 µM
IC50 [10]: 2000 nM
IC50 [11]: 460 nM
IC50 [12]: 400 nM
EC50 [13]: 1.3 nM
selectivity ratio [14]: 10000
CC50 [15]: 13 µM
IC50 [16]: 540 nM
IC50 [17]: 1000 nM
IC50 [18]: 900 nM
IC50 [19]: 400 nM
IC50 [20]: 48.8 µM
IC50 [21]: 200 nM
IC50 [22]: 5.4 µM
IC50 [23]: 310 nM
IC50 [24]: 180 nM
IC50 [25]: 200 nM
IC50 [26]: 1900 nM
IC50 [27]: 300 nM
IC50 [28]: 16 µM
IC50 [29]: 1300 nM
